High-throughput results from PubChem.
Rows were chosen to be rich in hits. Some 2% of all compounds tested hit in one or more screens of this group.
Rpn11 inh: inhibitors of human proteasome Rpn11; O00487; human 26S proteasome, Ub4-pepOG fluorescence polarization; 20S core pre-blocked with epoxomicin; inhibition, % at 20 µM; 360,000 compounds, 0.59% hits; AID 588493;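 active = inhibition at 20 µM, scaled to each plate's controls, above about 33%, limit read from the data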
Target sequence (O00487 whole entry, looked up): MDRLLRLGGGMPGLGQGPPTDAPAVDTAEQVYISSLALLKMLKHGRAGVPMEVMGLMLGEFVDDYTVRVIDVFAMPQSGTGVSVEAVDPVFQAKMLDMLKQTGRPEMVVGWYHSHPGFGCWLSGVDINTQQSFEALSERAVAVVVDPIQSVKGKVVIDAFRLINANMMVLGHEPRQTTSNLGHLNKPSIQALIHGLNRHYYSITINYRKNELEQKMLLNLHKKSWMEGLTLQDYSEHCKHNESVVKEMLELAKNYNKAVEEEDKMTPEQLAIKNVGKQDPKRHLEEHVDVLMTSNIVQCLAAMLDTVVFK
ATG4B inhibitor: ATG4B (human) cysteine protease inhibition | 340,000 compounds, 0.51% hits | ATG4B cleavage of LC3-PLA2, NBD-HPC fluorescence, 1 h | Q9Y4P1 | inhibition, % at 8.33 µM
Target sequence (Q9Y4P1 whole entry, looked up): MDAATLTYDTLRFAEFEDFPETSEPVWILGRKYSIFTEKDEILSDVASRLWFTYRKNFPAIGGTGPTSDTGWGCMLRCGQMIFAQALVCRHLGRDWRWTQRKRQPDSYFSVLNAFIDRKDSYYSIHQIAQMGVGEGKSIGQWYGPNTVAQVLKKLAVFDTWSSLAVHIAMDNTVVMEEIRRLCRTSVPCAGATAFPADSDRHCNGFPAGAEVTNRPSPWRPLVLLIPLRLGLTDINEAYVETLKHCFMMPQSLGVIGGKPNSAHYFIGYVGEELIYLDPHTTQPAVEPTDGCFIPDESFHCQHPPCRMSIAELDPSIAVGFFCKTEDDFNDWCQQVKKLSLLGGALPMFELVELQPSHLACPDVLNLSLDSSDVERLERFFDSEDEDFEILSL
HNF4A DNA FP: change in binding of human HNF4 alpha to DNA; P41235; HNF4a-FITC DNA binding, fluorescence polarization, 1 h; activity change, % at 10 µM; 360,000 compounds, 0.3% hits; in the data active = activity change above about 30%, passing the limit was not always enough
TPT1 inhibitor: C. albicans TPT1 enzyme inhibition; inhibition, % at 5 µM; 300,000 compounds, 0.81% hits; recombinant caTPT1, FP RNA substrate dephosphorylation;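 active = inhibition above the mean of all tested compounds plus 3 SD, set per screening campaign, cut at about 24% in these data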;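 note: plate controls were DMSO alone for no effect and ferristatin control at 100 nM for full effect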
SENP1 FRET inh: SENP1 (human) catalytic domain inhibition | Q9P0U3 | recombinant SENP1 catalytic domain, CyPet-SUMO1-YPet FRET cleavage | inhibition, % at 10 µM | 360,000 compounds, 0.21% hits;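 active = inhibition at least 30% at 10 µM, raw YFP signal under a set limit, fluorescence ratio 0.5 to 1.5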;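 note: 0% = enzyme with DMSO and 100% = no enzyme wells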
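System: Recombinant human SENP1 catalytic domain, His6-tagged | Incubation: Enzyme reaction for 50 min at room temperature, dark | Medium: Tris pH 8 with BME, BSA, NP40 and catalase | Also added: 25 nM SUMO1 FRET substrate | Compound: 10 µM single point, 0.5% DMSO | Measured by: FRET fluorescence in CFP and YFP emission channels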
CSN inh: blocks human CSN-mediated cullin deneddylation; inhibition, % at 12.5 µM; 360,000 compounds, 0.38% hits; Purified CSN, SCF-Nedd8-OG deneddylation, fluorescence polarization; AID 651999;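 active = pattern-corrected inhibition above about 35%, with an unprinted fluorescence ratio check between 0.5 and 1.5, limit read from the data, passing the limit was not always enough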;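 note: 0% = enzyme with substrate and 100% = substrate without enzyme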
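Material: purified human Csn5 enzyme expressed in HEK293T cells / Medium: Tris buffer pH 7.5, NaCl, DTT, Tween-20, trehalose, ovalbumin / Compound dosing: 12.5 µM single point / Schedule: 90 min incubation of compound, enzyme and substrate at room temperature / Signal: fluorescence polarization of the substrate / Control set: no-enzyme wells high, enzyme-with-substrate wells low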
caTPT1 confirm: confirmation of Candida albicans TPT1 inhibitors. AID 2149. recombinant caTPT1, fluorescence polarization, RNase T1 coupled. shares compounds with TPT1 inhibitor. 2,400 compounds, 74% hits. inhibition, % at 5 µM;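 active = inhibition above the primary screen limit, the mean inhibition of all tested compounds plus 3 SD, cut at about 25% in these data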
RNase T1 inh: blocks Aspergillus oryzae RNase T1, a TPT1 counter-screen | 2,400 compounds, 83% hits | inhibition, % at 5 µM | RNase T1 cleavage, fluorescence polarization, 1536-well | shares compounds with TPT1 inhibitor;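 active = inhibition above the solvent-only control well mean plus 3 SD, limit set per screening run, cut at about 23% in these data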;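 note: plate controls were DMSO wells with enzyme for no effect and wells without RNase T1 for full effect; inhibitors block cleavage so intact labeled substrate keeps polarization high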
Rpn11 inh conf: confirmation of human proteasome Rpn11 inhibitors | shares compounds with Rpn11 inh | purified human 26S proteasome, Ub4-pepOG fluorescence polarization; proteasome pretreated with epoxomicin | inhibition, % at 20 µM | 1,900 compounds, 29% hits | AID 602318
MMP-2 counter: counter-screen for RPN11 inhibitors: inhibition of human MMP-2; shares compounds with Rpn11 inh; recombinant MMP-2, FRET peptide cleavage fluorescence; inhibition, % at 20 µM; 1,900 compounds, 4% hits; AID 602330;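 note: human MMP-2 activated beforehand with APMA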
Thrombin inh: thrombin (bovine) inhibition counter-screen; shares compounds with Rpn11 inh; bovine thrombin cleavage of Ub4-pepOG, fluorescence polarization; inhibition, % at 20 µM; 1,900 compounds, 13% hits; AID 602333;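 active = mean inhibition at least 40% at 20 µM, or signal 3 deviations below plate average, so some actives read negative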;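 note: plate controls were thrombin with DMSO for no effect and buffer wells lacking thrombin for full effect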
SENP1 conf: SENP1 (human) inhibition, single concentration confirmation; shares compounds with SENP1 FRET inh; recombinant SENP1, CyPet-SUMO1-YPet FRET cleavage; inhibition, % at 10 µM; 520 compounds, 34% hits; AID 651678; in the data active = inhibition mostly above about 35%, no sharp cut-off; inactive = mostly below about 32%;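 note: 0% = enzyme with DMSO and 100% = no enzyme control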
SENP1 kinetic: SENP1 (human) inhibition, kinetic confirmation; inhibition, % at 10 µM; shares compounds with SENP1 FRET inh; 520 compounds, 26% hits; AID 651690; recombinant SENP1, CyPet-SUMO1-YPet FRET kinetic cleavage; in the data active = inhibition mostly above about 32%, no sharp cut-off; inactive = mostly below about 29%;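 note: 0% = DMSO with enzyme and 100% = no enzyme substrate only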
* hit, by the source's call; x = no result given. Cut-off read from the data, not from the text of the source, unless noted: active = inhibition above about 40%; inactive = the rest.

SMILES | Rpn11 inh | ATG4B inhibitor | HNF4A DNA FP | TPT1 inhibitor | SENP1 FRET inh | CSN inh | caTPT1 confirm | RNase T1 inh | Rpn11 inh conf | MMP-2 counter | Thrombin inh | others
COCCN1C(=O)NC(=O)/C(=C\c2ccc(F)cc2)C1=O | 2 | 6 | 1 | 3 | 3 | -2 | x | x | x | x | x
C=CCn1c(=O)c(C=Nc2cccc([N+](=O)[O-])c2)c(O)n(CCCC)c1=O | 69* | 0 | 31 | 113* | -61 | 30 | 36* | 47* | 46* | -20 | 31
CN(C)c1ccc(/C=C2\C(=O)NC(=O)N(CCc3ccc(F)cc3)C2=O)cc1 | 50* | 5 | 10 | 30* | -8 | 22 | 67* | 86* | 10 | 1 | -90
C=CCN1C(=O)/C(=C/c2ccc(N3CCOCC3)o2)C(=O)NC1=S | x | 1 | 80* | 121* | 40* | 103* | 143* | 137* | x | x | x | SENP1 conf=31;SENP1 kinetic=24
O=C1NC(=O)N(CCc2ccc(F)cc2)C(=O)/C1=C/c1ccco1 | 71* | -5 | -17 | 61* | -11 | 43* | 14 | 15 | 29 | 37 | -1
Cc1cc(C)cc(-n2c(C)cc(/C=C3\C(=O)NC(=O)N(C)C3=O)c2C)c1 | 7 | -4 | 1 | 5 | -9 | -2 | x | x | x | x | x
O=c1[nH]c(=O)n(-c2cccc(F)c2)c(O)c1/C=C1\C=Nc2ccccc21 | 62* | 3 | -1 | 37* | 4 | 6 | -57 | -39 | 9 | -22 | 3
CCOc1ccccc1-n1c(O)c(C=Nc2ccc(N(CC)CC)cc2)c(=O)[nH]c1=O | 56* | -17 | 17 | 81* | 7 | 14 | 75* | 89* | 49* | 3 | 38
O=c1c([N+](=O)[O-])cn(O)cc1[N+](=O)[O-] | -2 | -7 | -2 | x | 1 | -5 | x | x | x | x | x
S=C=Nc1cccc(C2(N3CCCCC3)CCCCC2)c1 | -1 | 0 | 3 | -2 | -1 | -5 | x | x | x | x | x
ClCCN1CCSCC1 | 2 | 4 | -3 | x | 0 | 1 | x | x | x | x | x
COC(=O)C1=C(c2ccc(F)cc2F)C[C@@H]2CC[C@H]1N2C(=O)NC1Cc2ccccc2C1 | -8 | -11 | 1 | x | 1 | -1 | x | x | x | x | x
CC12CC(O)C3C(CCC4=CC(=O)CCC43C)C1CCC2=O (configuration not stated) | -1 | -2 | 2 | x | 0 | 0 | x | x | x | x | x
Cc1cc(C)c(Cn2c(C(=O)O)c(C=O)c3ccccc32)c(C)c1 | x | -8 | 106 | 53* | 97* | 95 | 118* | 120* | x | x | x | SENP1 conf=77*;SENP1 kinetic=51*
COc1cc(/C=C/C(=O)c2c(O)n(CCc3ccccc3)c(=O)[nH]c2=O)ccc1O | 53* | -1 | 3 | 63* | 19 | 13 | 69* | 89* | 61* | 5 | 31
COc1ccc2c3c([nH]c2c1)C(C)=NCC3 | 65* | 4 | 30 | 44* | -32 | 12 | 18 | 31* | 40 | -2 | 30
CCN(CC)c1ccc(/C=C/[N+](=O)[O-])cc1 | 68* | 6 | 3 | 127* | 32* | 23 | 118* | 117* | 50* | -45 | 53*
C=CCn1c(=O)c(C=Nc2c(OC)cccc2[N+](=O)[O-])c(O)n(CCCC)c1=O | 78* | 6 | 21 | 51* | -27 | 10 | 30* | 39* | 53* | 6 | 47*
CC(OC(=O)c1cn(C)c2ccccc12)C(=O)N(C)c1ccccc1 (configuration not stated) | -2 | 4 | 0 | x | 4 | -2 | x | x | x | x | x
CCc1ccccc1NC(=O)CNC1CCCCC1 | -3 | 3 | 2 | -3 | 2 | 1 | x | x | x | x | x
C[C@]12C[C@@H](O)[C@H](O)CC1=CCC1C2CC[C@@]2(C)C1CC[C@@H]2O (some centres not stated) | -3 | -2 | 1 | x | 2 | -3 | x | x | x | x | x
Cc1ccnc(-n2c(C)cc(C=C3C(=O)N(C)C(=S)N(C)C3=O)c2C)c1 | 47* | 8 | 4 | 52* | 5 | 6 | 24 | 33* | -5 | 28 | -42
O=Cc1c(C(=O)O)n(Cc2ccccc2Cl)c2ccccc12 | -1 | 1 | 2 | 5 | 1 | 2 | x | x | x | x | x
C=CCn1c(O)c(/C=C/C=Nc2ccccc2)c(=O)[nH]c1=O | 88* | -2 | 33 | 84* | -28 | 24 | 107* | 129* | 98* | -59 | -47
CCN(CC)c1ccc(N=Cc2c(O)[nH]c(=O)[nH]c2=O)cc1 | x | 3 | 6 | 14 | 24 | 7 | x | x | x | x | x
Nc1c(C(=O)NCc2ccco2)c2nc3ccccc3nc2n1Cc1ccccc1 | 31 | -6 | 7 | 3 | -25 | 2 | x | x | x | x | x
COc1ccc(Cn2c(N)c(C(=O)NCc3ccco3)c3nc4ccccc4nc32)cc1 | 67* | -7 | 12 | 48* | -25 | 7 | 10 | 14 | -2 | -37 | -4
